# In ChEMBL document CHEMBL3244133, “Synthesis and biological activities of some uronic acids, uronates, uronamides, and urononitriles of pyrimidine nucleosides” (J Med Chem, 1978):
# Active and inactive are the calls of the source. No cut-off for these calls is given here.
# System: not listed separately
# Experiment: Antiviral activity against HSV1 CL101 infected in African green monkey Vero cells assessed as inhibition of plaque formation at 400 uM after 40 hrs relative to control
# Assay type: functional, Herpes simplex virus (type 1 / strain CL101)
# Conditions: Human alphaherpesvirus 1, Vero
row,Compound,inhibition at 400 µM [%]
1,N#C[C@H]1O[C@@H](n2cc(I)c(O)nc2=O)C[C@@H]1O,74
2,NC(=O)[C@H]1O[C@@H](n2ccc(O)nc2=O)C[C@@H]1O (stereo in doubt; 19),0
3,NC(=O)[C@H]1O[C@@H](n2cc(I)c(O)nc2=O)C[C@@H]1O,96
4,Nc1ccn([C@@H]2O[C@H](C(=O)O)[C@@H](O)[C@@H]2O)c(=O)n1,0
5,COC(=O)[C@H]1O[C@@H](n2cc(F)c(O)nc2=O)C[C@@H]1O,0
6,NC(=O)[C@H]1O[C@@H](n2cc(Br)c(O)nc2=O)C[C@@H]1O,92

# Biological target: not listed separately
# Experiment: Competitive inhibition of HSV-1 pyrimidine deoxythymidine kinase using 2-[14C]deoxythymidine as substrate
# Design: species or system Human alphaherpesvirus 1
# Conditions: not given
# How it was run: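 HSV-1 encoded pyrimidine deoxyribonucleoside kinase, purified from LMTK⁻ cells. Assay at 37 °C in 50 mM Tris pH 7.8 with 3 mM ATP·Mg²⁺, 0.3 mg/mL BSA, 0.3 mM 2-mercaptoethanol and 2% glycerol. Substrate was varied [2-¹⁴C]deoxythymidine plus analogue. Reaction was started with enzyme; aliquots were taken over time and phosphorylated product measured. Ki came from double-reciprocal plots.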
row,Ki [µM],Compound
1,0.2,O=c1[nH]c(=O)n([C@H]2C[C@H](O)[C@@H](CO)O2)cc1I [IDOXURIDINE]
2,9.5,O=c1ccn([C@H]2C[C@H](O)[C@@H](CO)O2)c(=O)[nH]1 [DEOXYURIDINE]
3,1.5,O=c1[nH]c(=O)n([C@H]2C[C@H](O)[C@@H](CF)O2)cc1I
4,2.7,O=C(O)[C@H]1O[C@@H](n2cc(Br)c(O)nc2=O)C[C@@H]1O
5,1,NC(=O)[C@H]1O[C@@H](n2cc(I)c(O)nc2=O)C[C@@H]1O
6,5.4,Cc1cn([C@H]2C[C@H](O)[C@@H](C(=O)O)O2)c(=O)[nH]c1=O [5'-CARBOXY THYMIDINE]
7,0.8,NC(=O)[C@H]1O[C@@H](n2cc(Br)c(O)nc2=O)C[C@@H]1O

# Continued, compound first:
row,Compound,Ki [µM]
1,NC(=O)[C@H]1O[C@@H](n2ccc(O)nc2=O)C[C@@H]1O (stereo in doubt),310
2,O=c1[nH]c(=O)n([C@H]2C[C@H](O)[C@@H](CO)O2)cc1F [FLOXURIDINE],1.5
3,CC(=O)O[C@H]1C[C@H](n2cc(Br)c(=O)[nH]c2=O)O[C@@H]1C(N)=O,192
4,CC(=O)O[C@H]1C[C@H](n2cc(I)c(=O)[nH]c2=O)O[C@@H]1C#N,18
5,CC(=O)O[C@H]1C[C@H](n2cc(I)c(=O)[nH]c2=O)O[C@@H]1C(N)=O,20
6,O=C(O)[C@H]1O[C@@H](n2ccc(=O)[nH]c2=O)C[C@@H]1O,500
7,Cc1cn([C@H]2C[C@H](O)[C@@H](C(N)=O)O2)c(=O)[nH]c1=O,1.6
8,COC(=O)[C@H]1O[C@@H](n2ccc(=O)[nH]c2=O)C[C@@H]1O,500
9,COC(=O)[C@H]1O[C@@H](n2cc(Br)c(=O)[nH]c2=O)C[C@@H]1O,2.9
10,O=c1[nH]c(=O)n([C@H]2C[C@H](O)[C@@H](CO)O2)cc1Br [BROXURIDINE],0.2
11,N#C[C@H]1O[C@@H](n2cc(I)c(O)nc2=O)C[C@@H]1O,1.3
12,COC(=O)[C@H]1O[C@@H](n2cc(F)c(O)nc2=O)C[C@@H]1O,410

# System: Lacticaseibacillus casei
# Experiment: Inhibition of Lactobacillus casei deoxythymidylate synthetase at 250 uM
# Conditions: not given
row,Compound,inhibition
1,COC(=O)[C@H]1O[C@@H](n2cc(F)c(O)nc2=O)C[C@@H]1O,inactive

# System: not listed separately
# Experiment: Antiviral activity against HSV1 CL101 infected in African green monkey Vero cells assessed as inhibition of plaque formation at 40 uM after 40 hrs relative to control
# Assay type: functional, Herpes simplex virus (type 1 / strain CL101)
# Conditions: Human alphaherpesvirus 1, Vero
row,Compound,inhibition at 40 µM [%]
1,NC(=O)[C@H]1O[C@@H](n2cc(I)c(O)nc2=O)C[C@@H]1O,78
2,NC(=O)[C@H]1O[C@@H](n2cc(Br)c(O)nc2=O)C[C@@H]1O,42

# System: CCRF S-180
# Experiment: Cytotoxicity against mouse S180 cells at 0.001 uM after 18 to 42 hrs relative to control
# Assay type: functional
# Conditions: not given
row,Compound,inhibition at 0.001 µM [%]
1,O=c1[nH]c(=O)n([C@H]2C[C@H](O)[C@@H](CO)O2)cc1F [FLOXURIDINE],95

# System: L1210
# Experiment: Inhibition of deoxythymidylate synthetase in mouse L1210 cells at 250 uM
# Assay type: cell-based
# Conditions: not given
row,Compound,inhibition
1,COC(=O)[C@H]1O[C@@H](n2cc(F)c(O)nc2=O)C[C@@H]1O,inactive

# System: not listed separately
# Experiment: Retention time of the compound by liquid chromatography
# Assay type: physicochemical
# Conditions: not given
# How it was run: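 Reverse-phase HPLC with a methanol-water gradient, separating uronic acids from the parent pyrimidine bases and nucleosides.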
row,Retention_time [min],Compound
1,14.41,O=c1[nH]c(=O)n([C@H]2C[C@H](O)[C@@H](CO)O2)cc1I [IDOXURIDINE]
2,2.56,O=C(O)[C@H]1O[C@@H](n2cc(Br)c(O)nc2=O)C[C@@H]1O

# Continued, compound first:
row,Compound,Retention_time [min]
1,O=c1[nH]c(=O)n([C@H]2C[C@H](O)[C@@H](CO)O2)cc1F [FLOXURIDINE],7.93
2,O=c1[nH]c(=O)n([C@H]2C[C@H](O)[C@@H](CO)O2)cc1Br [BROXURIDINE],12.16
3,Nc1ccn([C@@H]2O[C@H](C(=O)O)[C@@H](O)[C@@H]2O)c(=O)n1,2.56

# System: not listed separately
# Experiment: Antiviral activity against HSV1 CL101 infected in African green monkey Vero cells assessed as inhibition of plaque formation at 10 uM after 40 hrs relative to control
# Assay type: functional, Herpes simplex virus (type 1 / strain CL101)
# Conditions: Human alphaherpesvirus 1, Vero
row,Compound,inhibition at 10 µM [%]
1,O=c1[nH]c(=O)n([C@H]2C[C@H](O)[C@@H](CO)O2)cc1Br [BROXURIDINE],99.6

# System: CCRF S-180
# Experiment: Cytotoxicity against mouse S180 cells at 400 uM after 18 to 42 hrs relative to control
# Assay type: functional
# Conditions: not given
row,Compound,inhibition at 400 µM [%]
1,N#C[C@H]1O[C@@H](n2cc(I)c(O)nc2=O)C[C@@H]1O,0
2,NC(=O)[C@H]1O[C@@H](n2ccc(O)nc2=O)C[C@@H]1O (stereo in doubt; 19),0
3,NC(=O)[C@H]1O[C@@H](n2cc(I)c(O)nc2=O)C[C@@H]1O,0
4,Nc1ccn([C@@H]2O[C@H](C(=O)O)[C@@H](O)[C@@H]2O)c(=O)n1,76
5,COC(=O)[C@H]1O[C@@H](n2cc(F)c(O)nc2=O)C[C@@H]1O,32
6,NC(=O)[C@H]1O[C@@H](n2cc(Br)c(O)nc2=O)C[C@@H]1O,0

# System: Enterococcus faecium
# Experiment: Antimicrobial activity against Streptococcus faecium assessed as growth inhibition at 400 uM after 15 to 17 hrs by turbidity assay in presence of 4.53 nM folic acid
# Assay type: functional
# Conditions: not given
# How it was run: (§1)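 S. faecium (ATCC 8043), washed and resuspended in saline to 100 Klett units, then diluted 10-fold as inoculum. Test compound was added to basal medium with deoxythymidine (7 μM final) or folic acid (4.53 nM final). Incubation was 15-17 h at 37 °C. Growth was taken as the turbidity change before versus after incubation, read on a Klett colorimeter with a red filter (640-700 nm).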
row,Compound,inhibition (INH) [%]
1,O=c1[nH]c(=O)n([C@H]2C[C@H](O)[C@@H](CO)O2)cc1I [IDOXURIDINE],71
2,O=c1[nH]c(=O)n([C@H]2C[C@H](O)[C@@H](CO)O2)cc1F [FLOXURIDINE],95
3,O=c1[nH]c(=O)n([C@H]2C[C@H](O)[C@@H](CO)O2)cc1Br [BROXURIDINE],91
4,N#C[C@H]1O[C@@H](n2cc(I)c(O)nc2=O)C[C@@H]1O,14
5,NC(=O)[C@H]1O[C@@H](n2ccc(O)nc2=O)C[C@@H]1O (stereo in doubt; 19),22
6,NC(=O)[C@H]1O[C@@H](n2cc(I)c(O)nc2=O)C[C@@H]1O,28
7,Nc1ccn([C@@H]2O[C@H](C(=O)O)[C@@H](O)[C@@H]2O)c(=O)n1,0
8,COC(=O)[C@H]1O[C@@H](n2cc(F)c(O)nc2=O)C[C@@H]1O,0
9,NC(=O)[C@H]1O[C@@H](n2cc(Br)c(O)nc2=O)C[C@@H]1O,0

# System: Enterococcus faecium
# Experiment: Antimicrobial activity against Streptococcus faecium assessed as concentration required for maximum growth inhibition after 15 to 17 hrs by turbidity assay
# Assay type: functional
# Conditions: not given
# How it was run: as §1
row,Compound,Activity [µM]
1,NC(=O)[C@H]1O[C@@H](n2ccc(O)nc2=O)C[C@@H]1O (stereo in doubt),600
2,NC(=O)[C@H]1O[C@@H](n2ccc(O)nc2=O)C[C@@H]1O (stereo in doubt; 19),600

# System: Enterococcus faecium
# Experiment: Antimicrobial activity against Streptococcus faecium after 15 to 17 hrs by turbidity assay
# Assay type: functional
# Conditions: read-out: ED50 (the source's name)
# How it was run: as §1
row,Compound,EC50 [µM]
1,O=c1ccn([C@H]2C[C@H](O)[C@@H](CO)O2)c(=O)[nH]1 [DEOXYURIDINE],37
2,NC(=O)[C@H]1O[C@@H](n2ccc(O)nc2=O)C[C@@H]1O (stereo in doubt; 19),200

# System: not listed separately
# Experiment: Antiviral activity against HSV1 CL101 infected in African green monkey Vero cells assessed as inhibition of plaque formation at 50 uM after 40 hrs relative to control
# Assay type: functional, Herpes simplex virus (type 1 / strain CL101)
# Conditions: Human alphaherpesvirus 1, Vero
row,Compound,inhibition at 50 µM [%]
1,O=c1[nH]c(=O)n([C@H]2C[C@H](O)[C@@H](CO)O2)cc1I [IDOXURIDINE],99.7

# System: not listed separately
# Experiment: Antiviral activity against HSV1 CL101 infected in African green monkey Vero cells assessed as inhibition of plaque formation at 0.1 uM after 40 hrs relative to control
# Assay type: functional, Herpes simplex virus (type 1 / strain CL101)
# Conditions: Human alphaherpesvirus 1, Vero
row,Compound,inhibition at 0.1 µM [%]
1,O=c1[nH]c(=O)n([C@H]2C[C@H](O)[C@@H](CO)O2)cc1F [FLOXURIDINE],88

# System: Enterococcus faecium
# Experiment: Antimicrobial activity against Streptococcus faecium assessed as growth inhibition at 400 uM after 15 to 17 hrs by turbidity assay in presence of 7 uM deoxythymidine
# Assay type: functional
# Conditions: not given
# How it was run: as §1
row,Compound,inhibition (INH) [%]
1,O=c1[nH]c(=O)n([C@H]2C[C@H](O)[C@@H](CO)O2)cc1I [IDOXURIDINE],12
2,O=c1[nH]c(=O)n([C@H]2C[C@H](O)[C@@H](CO)O2)cc1F [FLOXURIDINE],96
3,O=c1[nH]c(=O)n([C@H]2C[C@H](O)[C@@H](CO)O2)cc1Br [BROXURIDINE],76
4,N#C[C@H]1O[C@@H](n2cc(I)c(O)nc2=O)C[C@@H]1O,0
5,NC(=O)[C@H]1O[C@@H](n2ccc(O)nc2=O)C[C@@H]1O (stereo in doubt; 19),71
6,NC(=O)[C@H]1O[C@@H](n2cc(I)c(O)nc2=O)C[C@@H]1O,0
7,Nc1ccn([C@@H]2O[C@H](C(=O)O)[C@@H](O)[C@@H]2O)c(=O)n1,0
8,COC(=O)[C@H]1O[C@@H](n2cc(F)c(O)nc2=O)C[C@@H]1O,0
9,NC(=O)[C@H]1O[C@@H](n2cc(Br)c(O)nc2=O)C[C@@H]1O,0

# System: not listed separately
# Experiment: Dissociation constant, pKa of the compound
# Assay type: physicochemical
# Conditions: not given
row,Compound,pKa
1,O=c1ccn([C@H]2C[C@H](O)[C@@H](CO)O2)c(=O)[nH]1 [DEOXYURIDINE],9.3
